Assay outcomes as filed in PubChem BioAssay.
The sample as a whole holds a higher share of hits than the screen did.
T cruzi growth-1 = T. cruzi proliferation inhibition; T. cruzi beta-gal in NIH3T3, GalScreen luminescence, 90 h; inhibition, % at 8.34 µM; hit rate 5.9% among 77,000;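 active means mean inhibition above about 93%, with at least 55% of replicates each passing it, limit read from the data, passing the limit was not always enough; inconclusive means only one of those two conditions holds; inactive means neither condition holds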
IDH1 R132H inh = inhibitors of human IDH1 R132H | O75874 | IDH1 R132H reductase, diaphorase/resazurin fluorescence, 60 min | inhibition, % at 10 µM | hit rate 0.18% among 70,000 | AID 624101; in the data active means inhibition above about 34%; inconclusive means no clear call, values can overlap the other calls; inactive means below about 11%;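 further: 0% = DMSO and 100% = no enzyme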
Target sequence (O75874 whole entry R132H): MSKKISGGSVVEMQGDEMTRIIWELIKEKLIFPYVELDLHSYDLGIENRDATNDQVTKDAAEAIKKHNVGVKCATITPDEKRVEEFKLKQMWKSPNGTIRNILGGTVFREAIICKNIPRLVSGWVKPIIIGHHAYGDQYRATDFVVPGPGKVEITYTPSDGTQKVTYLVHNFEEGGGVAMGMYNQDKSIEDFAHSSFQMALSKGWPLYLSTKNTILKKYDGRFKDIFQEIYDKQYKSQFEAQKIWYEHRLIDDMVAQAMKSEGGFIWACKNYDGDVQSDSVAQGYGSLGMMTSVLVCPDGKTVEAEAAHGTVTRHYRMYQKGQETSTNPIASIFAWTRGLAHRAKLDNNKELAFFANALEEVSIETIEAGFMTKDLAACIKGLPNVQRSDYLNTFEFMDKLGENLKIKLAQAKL
GASC1 inh = blocks human GASC-1 (KDM4C) demethylase activity; hit rate 0.15% among 96,000; GST-KDM4C 2-372, H3K9me3 peptide, LANCE TR-FRET; inhibition, % at 12.5 µM;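 active means mean replicate inhibition above about 25%, with at least 55% of replicates also reaching it, limit read from the data, passing the limit was not always enough; inconclusive means only one of those two conditions met; inactive means neither condition met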
Target sequence (Q9H3R0 2-372 limits assumed): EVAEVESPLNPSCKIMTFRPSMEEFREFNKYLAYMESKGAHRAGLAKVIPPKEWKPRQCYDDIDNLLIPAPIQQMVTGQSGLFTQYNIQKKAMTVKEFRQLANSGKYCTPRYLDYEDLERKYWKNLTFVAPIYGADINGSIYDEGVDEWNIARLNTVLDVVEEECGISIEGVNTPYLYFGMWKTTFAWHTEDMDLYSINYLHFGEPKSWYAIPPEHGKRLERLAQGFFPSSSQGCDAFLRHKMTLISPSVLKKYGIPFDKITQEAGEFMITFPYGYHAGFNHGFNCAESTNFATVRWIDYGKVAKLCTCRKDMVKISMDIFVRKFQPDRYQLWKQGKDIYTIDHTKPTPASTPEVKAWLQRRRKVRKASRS
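System: N-terminal GST-fused human GASC-1 (KDM4C) fragment, residues 2-372 / Amount: 10 nM GST-KDM4C in enzyme reaction / Also added: H3K9me3 peptide with Fe(II)/2OG / Times: 30 min demethylation and 1 h detection at room temperature / Signal: LANCE TR-FRET / Read-out basis: Fall in 671/618 emission ratio as inhibition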
T cruzi growth-2 = inhibitors of T. cruzi proliferation. shares compounds with T cruzi growth-1. T. cruzi beta-gal in NIH3T3, GalScreen luminescence, 90 h. inhibition, % at 8.35 µM. hit rate 72% among 5,600;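 active means mean replicate inhibition above about 95% and at least 55% of replicates individually reaching it, limit read from the data; inconclusive means only one of the two criteria is met; inactive means neither criterion is met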
T cruzi growth-3 = Trypanosoma cruzi proliferation inhibition; shares compounds with T cruzi growth-1; T. cruzi beta-gal in NIH3T3, GalScreen luminescence, 90 h; inhibition, % at 2.09 µM; hit rate 21% among 5,600; AID 651740;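 active means mean inhibition above about 95%, with at least 55% of replicates also reaching it, limit read from the data; inconclusive means meets just one of the two conditions; inactive means meets neither condition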;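 further: plate controls were neutral control median for no effect and positive control median for full effect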
NIH3T3 tox = kills mouse NIH/3T3 fibroblasts | NIH/3T3 viability, CellTiter-Glo ATP luminescence, 90 h | AID 651742 | shares compounds with T cruzi growth-1 | cytotoxicity (signal decrease), % at 8.35 µM | hit rate 14% among 5,600;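 active means mean signal decrease across replicates above about 35% based on untreated-well scatter, with enough replicates individually passing, limit read from the data; inconclusive means no rule stated though some were filed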;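 further: 0% = median of neutral control wells and 100% = median of positive control wells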
3T3 cytotox 2 = kills mouse NIH/3T3 fibroblasts | shares compounds with T cruzi growth-1 | NIH/3T3 viability, CellTiter-Glo ATP luminescence, 90 h | inhibition, % at 24.9 µM | hit rate 56% among 5,600;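 active means mean loss of cell viability signal at or above a set limit, and enough replicates individually reaching it; inconclusive means meets only the mean limit or only the replicate share; inactive means meets neither condition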;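 further: 0% = median of neutral control wells and 100% = median of positive control wells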
Numbers without * were called inactive; u = inconclusive; x = no result given.

SMILES | T cruzi growth-1 | IDH1 R132H inh | GASC1 inh | T cruzi growth-2 | T cruzi growth-3 | NIH3T3 tox | 3T3 cytotox 2
Cc1noc(C)c1S(=O)(=O)N(C)C[C@H]1OCCCC[C@H](C)Oc2ccc(NC(=O)Nc3ccc(F)cc3)cc2C(=O)N([C@@H](C)CO)C[C@@H]1C | 87.1 | -6.3 | 0.1 | x | x | x | x
COc1ccccc1-c1ccc([C@H]2[C@@H](C#N)N(C(=O)C3CCC3)[C@@H]2CO)cc1 | 94.9 | x | -0.2 | x | x | x | x
C[C@@H]1CN([C@H](C)CO)C(=O)c2cc(NS(C)(=O)=O)ccc2O[C@@H](C)CCCCO[C@H]1CN(C)Cc1ccc(C(F)(F)F)cc1 | 115.7* | x | 0.6 | 107.5* | 107.9* | 0.9 | 98.0*
COc1cccc(C#Cc2ccc3c(c2)O[C@H](CN(C)C(C)=O)[C@H](C)CN([C@H](C)CO)S3(=O)=O)c1 | 63.2 | -0.5 | -1.8 | x | x | x | x
O=C(CC1NCCNC1=O)Nc1ccc(Cl)cc1 (stereo not given) | x | 0.5 | x | x | x | x | x
COc1ccc(S(=O)(=O)N[C@H]2CC[C@@H](CC(=O)NCc3ccccc3F)O[C@H]2CO)cc1 | 31.5 | -0.3 | -1.0 | x | x | x | x
O=C(C[C@H]1CC[C@H]2[C@@H](COC[C@@H](O)CN2C(=O)Nc2ccc(Cl)c(Cl)c2)O1)NCc1ccc(Cl)c(Cl)c1 | 85.1 | x | -0.5 | x | x | x | x
C[C@@H]1CN([C@H](C)CO)C(=O)c2cccc(NC(=O)CCCCCC(=O)Nc3ccccc3N)c2O[C@@H]1CN(C)S(=O)(=O)c1ccc(Cl)cc1 | 86.5 | -0.5 | 0.4 | x | x | x | x
CC(C)CC#Cc1ccc2c(c1)O[C@H](CN(C)C(=O)NC(C)C)[C@H](C)CN([C@@H](C)CO)S2(=O)=O | 72.6 | -0.2 | 0.9 | x | x | x | x
C[C@@H]1CCCCO[C@H](CN(C)C(=O)Nc2cccc3ccccc23)[C@@H](C)CN([C@@H](C)CO)C(=O)c2cc(NS(C)(=O)=O)ccc2O1 | 7.9 | x | 2.5 | x | x | x | x
Cc1nn(C)cc1NC(=O)C[C@@H]1CC[C@@H]2[C@@H](COc3ccc(NC(=O)NC(C)C)cc3C(=O)N2C)O1 | 15.2 | x | 4.9 | x | x | x | x
CN1C(=O)c2cc(NC(=O)c3cccc(C(F)(F)F)c3)ccc2OC[C@@H]2O[C@H](CC(=O)NCCN3CCCC3)CC[C@@H]21 | 98.0* | x | -1.8 | 99.3* | 81.6 | -6.0 | 6.6
Cc1ccc(S(=O)(=O)N(C)C[C@H]2Oc3ncc(C#CCC(C)C)cc3C(=O)N([C@@H](C)CO)C[C@@H]2C)cc1 | 123.8* | -0.1 | -0.6 | 109.8* | 74.0 | -4.8 | 93.2*
Cc1ccc(S(=O)(=O)NCC[C@@H]2CC[C@H](NC(=O)c3ccccn3)[C@@H](CO)O2)cc1 | 26.0 | -0.3 | 1.3 | x | x | x | x
C[C@@H]1CCCCO[C@@H](CN(C)S(=O)(=O)c2ccc(Cl)cc2)[C@H](C)CN([C@@H](C)CO)C(=O)c2cc(NC(=O)NC3CCCCC3)ccc2O1 | 100.4* | x | 15.9 | 110.7* | 84.7 | 8.9 | 10.6
C[C@@H]1CN([C@@H](C)CO)S(=O)(=O)c2ccc(/C=C/c3ccccc3)cc2O[C@H]1CN(C)C(=O)Nc1cccc(F)c1 | 127.4* | -3.2 | -0.3 | 95.5* | 97.2* | 49.2* | 80.2*
COc1ccc(C#Cc2ccc3c(c2)[C@H]2[C@H](CCN2S(=O)(=O)c2ccccc2F)[C@H](CO)N3C)cc1 | -10.0 | x | 0.0 | x | x | x | x
CC(C)C#Cc1ccc2c(c1)O[C@H](CN(C)Cc1cccnc1)[C@H](C)CN([C@@H](C)CO)S2(=O)=O | 104.0* | 2.2 | 2.0 | 98.0* | 55.6 | u | 65.3*
C[C@@H]1CN([C@@H](C)CO)C(=O)c2cc(NS(=O)(=O)c3cccs3)ccc2O[C@@H](C)CCCCO[C@@H]1CN(C)C(=O)Nc1cccc2ccccc12 | 85.1 | x | -1.5 | x | x | x | x
COc1ccc(NC(=O)Nc2ccc3c(c2)[C@H]2C[C@H](CC(=O)NCCc4ccccc4)O[C@@H](CO)[C@H]2O3)cc1 | 147.9* | -0.2 | -10.4 | 105.2* | 55.9 | -12.1 | -3.4
N#C[C@@H]1[C@H](c2ccccc2)[C@@H](CO)N1C(=O)C1CCCC1 | 32.8 | x | -1.2 | x | x | x | x
Cc1noc(C)c1NC(=O)Nc1ccc2c(c1)CC(=O)N([C@@H](C)CO)C[C@@H](C)[C@H](CN(C)C(=O)Nc1ccc(F)cc1)O2 | 40.3 | -0.4 | 0.0 | x | x | x | x
C[C@@H]1CN([C@H](C)CO)C(=O)c2cc(-c3cccc(C#N)c3)cnc2O[C@H]1CN(C)C(=O)C1CC1 | 90.4 | -1.6 | -0.6 | x | x | x | x
O=C(C[C@@H]1C=C[C@@H](NC(=O)Cc2cccnc2)[C@H](CO)O1)Nc1ccccc1 | -19.7 | 0.2 | -3.6 | x | x | x | x
C[C@@H]1CN([C@@H](C)CO)C(=O)c2cc(NC(=O)c3ccncc3)ccc2O[C@@H](C)CCCCO[C@H]1CN(C)C(=O)CCCN(C)C | 32.4 | 1.3 | 3.6 | x | x | x | x
SMILES | T cruzi growth-1 | IDH1 R132H inh | GASC1 inh | T cruzi growth-2 | T cruzi growth-3 | NIH3T3 tox | 3T3 cytotox 2
Cc1ccccc1S(=O)(=O)N1CCCCN2[C@H](C1)[C@@H](c1ccc(-c3cncnc3)cc1)[C@@H]2CO | 77.8 | x | -4.3 | x | x | x | x
CC(C)CC#Cc1ccc2c(c1)O[C@H](CN(C)S(C)(=O)=O)[C@@H](C)CN([C@H](C)CO)S2(=O)=O | 45.8 | 0.0 | 10.2 | x | x | x | x
C[C@@H]1CN([C@H](C)CO)C(=O)c2cc(N(C)C)ccc2O[C@@H](C)CCCCO[C@@H]1CN(C)Cc1ccc2c(c1)OCO2 | 101.7* | x | -0.7 | 22.8 | 18.0 | 2.2 | 11.0
O=C(C[C@@H]1CC[C@@H]2[C@H](COC[C@@H](O)CN2Cc2cc(F)ccc2F)O1)N[C@@H]1CCN(Cc2ccccc2)C1 | 94.7 | x | 2.9 | x | x | x | x
C[C@@H]1CN([C@H](C)CO)S(=O)(=O)c2ccc(C#CC3CC3)cc2O[C@@H]1CN(C)C(=O)Nc1cc(F)ccc1F | 104.5* | -0.6 | -1.2 | 108.7* | 54.8 | -15.3 | -0.8
Cc1noc(C)c1S(=O)(=O)N(C)C[C@@H]1OCCCC[C@@H](C)Oc2ccc(NC(=O)Nc3ccc(F)cc3)cc2C(=O)N([C@H](C)CO)C[C@H]1C | 75.4 | 1.0 | 0.5 | x | x | x | x
CCCNC(=O)Nc1ccc2c(c1)OC[C@H](C)N(C(=O)C1CCC1)C[C@@H](C)[C@@H](OC)CN(C)C2=O | 7.1 | -0.2 | 0.0 | x | x | x | x
O=C(C1CCCC1)N1CCCCN2[C@H](CO)[C@@H](c3ccc(C#CC4(O)CCCC4)cc3)[C@H]2C1 | 104.4* | x | x | -4.9 | 19.9 | 5.7 | 18.7
CCOC(=O)c1c(NC(=O)c2cccc(S(=O)(=O)N3CCCCCC3)c2)sc2c1CCC2 | x | 0.1 | x | x | x | x | x
